Results from ChEMBL document CHEMBL3414486, “Synthesis of heterocycle-modified betulinic acid derivatives as antitumor agents” (Eur J Med Chem, 2015).

Assays:
[1] = tested on: MDA-MB-231; test: Cytotoxicity against human MDA-MB-231 cells assessed as growth inhibition after 96 hrs by SRB assay; assay type: functional, cell-based; conditions: MDA-MB-231, 96 h
In short: (§1)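 SRB viability assay. Cells are seeded for 24 h, then exposed for 96 h to a concentration series from 20 mM DMSO stocks, with a DMSO control. Cells are fixed in 50% TCA (2 h, 4 °C), stained with 0.4% SRB for 10 min and washed with 1% acetic acid. Bound dye is dissolved in 10 mM Tris base and read at 515 nm. IC50 is averaged from at least 3 independent experiments. SI is IC50 in HAF divided by IC50 in the cancer line.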

[2] = tested on: T47D; test: Cytotoxicity against human T47D cells assessed as growth inhibition after 96 hrs by SRB assay; assay type: functional, cell-based; in short: as §1
[3] = tested on: DU-145; test: Selectivity index, ratio of IC50 for HAF to IC50 for human DU145 cells; in short: as §1
[4] = tested on: HT-29; test: Cytotoxicity against human HT-29 cells assessed as growth inhibition after 96 hrs by SRB assay; assay type: functional, cell-based; conditions: HT-29, 96 h; in short: as §1
[5] = tested on: NCI/ADR-RES; test: Selectivity index, ratio of IC50 for HAF to IC50 for human MCF7/ADR cells; in short: as §1
[6] = tested on: HCT-116; test: Selectivity index, ratio of IC50 for HAF to IC50 for human HCT116 cells; in short: as §1
[7] = tested on: T47D; test: Selectivity index, ratio of IC50 for HAF to IC50 for human T47D cells; in short: as §1
[8] = Cytotoxicity against HAF assessed as growth inhibition after 96 hrs by SRB assay; conditions: Homo sapiens; in short: as §1
[9] = tested on: PC-3; test: Selectivity index, ratio of IC50 for HAF to IC50 for human PC3 cells; in short: as §1
[10] = tested on: MCF7; test: Selectivity index, ratio of IC50 for HAF to IC50 for human MCF7 cells; in short: as §1
[11] = tested on: HT-29; test: Selectivity index, ratio of IC50 for HAF to IC50 for human HT-29 cells; in short: as §1
[12] = tested on: 4T1; test: Cytotoxicity against mouse 4T1 cells assessed as growth inhibition after 96 hrs by SRB assay; assay type: functional, cell-based; conditions: 4T1, 96 h; in short: as §1
[13] = Cytotoxicity against human HCT116 cells assessed as growth inhibition after 96 hrs by SRB assay; assay type: functional, cell-based; conditions: HCT-116, 96 h; in short: as §1
[14] = tested on: MCF7; test: Cytotoxicity against human MCF7 cells assessed as growth inhibition after 96 hrs by SRB assay; assay type: functional, cell-based; conditions: MCF7, 96 h; in short: as §1
[15] = Cytotoxicity against human MCF7/ADR cells assessed as growth inhibition after 96 hrs by SRB assay; assay type: functional, cell-based; conditions: NCI/ADR-RES; in short: as §1
[16] = Cytotoxicity against human PC3 cells assessed as growth inhibition after 96 hrs by SRB assay; assay type: functional, cell-based; conditions: PC-3, 96 h; in short: as §1
[17] = Selectivity index, ratio of IC50 for HAF to IC50 for human MDA-MB-231 cells; in short: as §1
[18] = tested on: DU-145; test: Cytotoxicity against human DU145 cells assessed as growth inhibition after 96 hrs by SRB assay; assay type: functional, cell-based; conditions: DU-145, 96 h; in short: as §1
[19] = tested on: 4T1; test: Selectivity index, ratio of IC50 for HAF to IC50 for mouse 4T1 cells; in short: as §1

## C=C(C)[C@@H]1CC[C@]2(C(=O)O)CC[C@]3(C)[C@H](CC[C@@H]4[C@@]5(C)CC[C@H](NC(=O)CC6CCNCC6)C(C)(C)[C@@H]5CC[C@]43C)[C@@H]12
[1]
  IC50: 3.17 µM
[2]
  IC50: 2.37 µM
[3]
  Ratio IC50: 2.5
[4]
  IC50: 2.46 µM
[5]
  Ratio IC50: 3.1
[6]
  Ratio IC50: 3.4
[7]
  Ratio IC50: 3.9
[8]
  IC50: 9.21 µM
[9]
  Ratio IC50: 3.6
[10]
  Ratio IC50: 2.7
[11]
  Ratio IC50: 3.7
[12]
  IC50: 5.15 µM
[13]
  IC50: 2.67 µM
[14]
  IC50: 3.43 µM
[15]
  IC50: 3 µM
[16]
  IC50: 2.55 µM
[17]
  Ratio IC50: 2.9
[18]
  IC50: 3.72 µM
[19]
  Ratio IC50: 1.8

## C=C(C)[C@@H]1CC[C@]2(C(=O)O)CC[C@]3(C)[C@H](CC[C@@H]4[C@@]5(C)CC[C@H](NC(=O)c6cccnc6)C(C)(C)[C@@H]5CC[C@]43C)[C@@H]12
[1]
  IC50: > 25 µM
[2]
  IC50: > 25 µM
[4]
  IC50: > 25 µM
[12]
  IC50: > 25 µM
[13]
  IC50: > 25 µM
[14]
  IC50: > 25 µM
[16]
  IC50: > 25 µM
[18]
  IC50: > 25 µM

## COc1cccc2c1C(=O)c1c(O)c3c(c(O)c1C2=O)C[C@@](O)(C(=O)CO)C[C@@H]3O[C@H]1C[C@H](N)[C@H](O)[C@H](C)O1 [DOXORUBICIN]
[8]
  IC50: 0.016 µM
[15]
  IC50: 9.26 µM

## C=C(C)[C@@H]1CC[C@]2(C(=O)O)CC[C@]3(C)[C@H](CC[C@@H]4[C@@]5(C)CC[C@H](NC(=O)CCC6CCNCC6)C(C)(C)[C@@H]5CC[C@]43C)[C@@H]12
[1]
  IC50: 3.27 µM
[2]
  IC50: 2.59 µM
[3]
  Ratio IC50: 1.6
[4]
  IC50: 2.39 µM
[5]
  Ratio IC50: 1.6
[6]
  Ratio IC50: 1
[7]
  Ratio IC50: 2.7
[8]
  IC50: 6.89 µM
[9]
  Ratio IC50: 2
[10]
  Ratio IC50: 2.4
[11]
  Ratio IC50: 2.9
[12]
  IC50: 2.99 µM
[13]
  IC50: 6.86 µM
[14]
  IC50: 2.9 µM
[15]
  IC50: 4.42 µM
[16]
  IC50: 3.42 µM
[17]
  Ratio IC50: 2.1
[18]
  IC50: 4.39 µM
[19]
  Ratio IC50: 2.3

## C=C(C)[C@@H]1CC[C@]2(C(=O)O)CC[C@]3(C)[C@H](CC[C@@H]4[C@@]5(C)CC[C@H](NC(=O)C6CCCN6)C(C)(C)[C@@H]5CC[C@]43C)[C@@H]12 (stereo partly drawn)
[1]
  IC50: 12.8 µM
[2]
  IC50: 11 µM
[4]
  IC50: 18.8 µM
[12]
  IC50: 8.03 µM
[13]
  IC50: 17.5 µM
[14]
  IC50: 15.2 µM
[16]
  IC50: 20.3 µM
[18]
  IC50: 11 µM

## C=C(C)[C@@H]1CC[C@]2(C(=O)O)CC[C@]3(C)[C@H](CC[C@@H]4[C@@]5(C)CC[C@H](NC(=O)C6CCCNC6)C(C)(C)[C@@H]5CC[C@]43C)[C@@H]12 (stereo partly drawn)
[1]
  IC50: 1.94 µM
[2]
  IC50: 2.24 µM
[3]
  Ratio IC50: 1
[4]
  IC50: 1.19 µM
[5]
  Ratio IC50: 8.2
[6]
  Ratio IC50: 2.5
[7]
  Ratio IC50: 1.4
[8]
  IC50: 3.18 µM
[9]
  Ratio IC50: 2.4
[10]
  Ratio IC50: 3.4
[11]
  Ratio IC50: 2.7
[12]
  IC50: 2.18 µM
[13]
  IC50: 1.28 µM
[14]
  IC50: 0.94 µM
[15]
  IC50: 0.39 µM
[16]
  IC50: 1.3 µM
[17]
  Ratio IC50: 1.6
[18]
  IC50: 3.16 µM
[19]
  Ratio IC50: 1.5

## C=C(C)[C@@H]1CC[C@]2(C(=O)O)CC[C@]3(C)[C@H](CC[C@@H]4[C@@]5(C)CC[C@H](NC(=O)c6cccnc6Cl)C(C)(C)[C@@H]5CC[C@]43C)[C@@H]12
[1]
  IC50: > 25 µM
[2]
  IC50: 17.7 µM
[4]
  IC50: > 25 µM
[12]
  IC50: 16.1 µM
[13]
  IC50: > 25 µM
[14]
  IC50: > 25 µM
[16]
  IC50: > 25 µM
[18]
  IC50: > 25 µM

## C=C(C)[C@@H]1CC[C@]2(C(=O)O)CC[C@]3(C)[C@H](CC[C@@H]4[C@@]5(C)CC[C@H](NC(=O)C6CCCCN6)C(C)(C)[C@@H]5CC[C@]43C)[C@@H]12 (stereo partly drawn)
[1]
  IC50: 10.6 µM
[2]
  IC50: 6.49 µM
[4]
  IC50: 20.1 µM
[12]
  IC50: 7.87 µM
[13]
  IC50: 11.4 µM
[14]
  IC50: 4.81 µM
[16]
  IC50: > 25 µM
[18]
  IC50: 7.31 µM

## C=C(C)[C@@H]1CC[C@]2(C(=O)O)CC[C@]3(C)[C@H](CC[C@@H]4[C@@]5(C)CC[C@H](NC(=O)c6ccncc6)C(C)(C)[C@@H]5CC[C@]43C)[C@@H]12
[1]
  IC50: > 25 µM
[2]
  IC50: > 25 µM
[4]
  IC50: > 25 µM
[12]
  IC50: > 25 µM
[13]
  IC50: > 25 µM
[14]
  IC50: > 25 µM
[16]
  IC50: > 25 µM
[18]
  IC50: > 25 µM

## C=C(C)[C@@H]1CC[C@]2(C(=O)O)CC[C@]3(C)[C@H](CC[C@@H]4[C@@]5(C)CC[C@H](NC(=O)c6cnccn6)C(C)(C)[C@@H]5CC[C@]43C)[C@@H]12
[1]
  IC50: > 25 µM
[2]
  IC50: > 25 µM
[4]
  IC50: > 25 µM
[12]
  IC50: > 25 µM
[13]
  IC50: > 25 µM
[14]
  IC50: > 25 µM
[16]
  IC50: > 25 µM
[18]
  IC50: > 25 µM

## C=C(C)[C@@H]1CC[C@]2(C(=O)O)CC[C@]3(C)[C@H](CC[C@@H]4[C@@]5(C)CC[C@H](NC(=O)c6cnc(C)cn6)C(C)(C)[C@@H]5CC[C@]43C)[C@@H]12
[1]
  IC50: > 25 µM
[2]
  IC50: > 25 µM
[4]
  IC50: > 25 µM
[12]
  IC50: > 25 µM
[13]
  IC50: > 25 µM
[14]
  IC50: > 25 µM
[16]
  IC50: > 25 µM
[18]
  IC50: > 25 µM

## C=C(C)[C@@H]1CC[C@]2(C(=O)O)CC[C@]3(C)[C@H](CC[C@@H]4[C@@]5(C)CC[C@H](NC(=O)CCCC6CCNCC6)C(C)(C)[C@@H]5CC[C@]43C)[C@@H]12
[1]
  IC50: 3.44 µM
[2]
  IC50: 5.26 µM
[3]
  Ratio IC50: 1.2
[4]
  IC50: 4.38 µM
[5]
  Ratio IC50: 9.8
[6]
  Ratio IC50: 1.6
[7]
  Ratio IC50: 1.7
[8]
  IC50: 9.15 µM
[9]
  Ratio IC50: 1.7
[10]
  Ratio IC50: 1.4
[11]
  Ratio IC50: 2.1
[12]
  IC50: 6.01 µM
[13]
  IC50: 5.61 µM
[14]
  IC50: 6.49 µM
[15]
  IC50: 0.93 µM
[16]
  IC50: 5.23 µM
[17]
  Ratio IC50: 2.7
[18]
  IC50: 7.7 µM
[19]
  Ratio IC50: 1.5

## C=C(C)[C@@H]1CC[C@]2(C(=O)O)CC[C@]3(C)[C@H](CC[C@@H]4[C@@]5(C)CC[C@H](OC(=O)C6CCNCC6)C(C)(C)[C@@H]5CC[C@]43C)[C@@H]12
[1]
  IC50: 1.6 µM
[2]
  IC50: 3.05 µM
[3]
  Ratio IC50: 2.1
[4]
  IC50: 1.32 µM
[5]
  Ratio IC50: 9.7
[6]
  Ratio IC50: 4.1
[7]
  Ratio IC50: 1.9
[8]
  IC50: 5.7 µM
[9]
  Ratio IC50: 2.6
[10]
  Ratio IC50: 2.4
[11]
  Ratio IC50: 4.3
[12]
  IC50: 3.74 µM
[13]
  IC50: 1.4 µM
[14]
  IC50: 2.41 µM
[15]
  IC50: 0.59 µM
[16]
  IC50: 2.18 µM
[17]
  Ratio IC50: 3.6
[18]
  IC50: 2.69 µM
[19]
  Ratio IC50: 1.5
